ChEMBL document CHEMBL1126934, “Non-peptide ligands for opioid receptors. Design of kappa-specific agonists” (J Med Chem, 1993)

Columns and labels:
[1] = target: Mu-type opioid receptor (Rattus norvegicus, UniProt P33535); experiment: Binding affinity for mu opioid receptor was evaluated by displacing [3H]- diprenorphine
Summary of the method: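 Rat brain minus cerebellum, homogenised in Tris-HCl pH 7.4, spun 40000g 30 min, membranes resuspended at 0.5 mg/mL protein in 50 mM Tris-HCl pH 7.6. Competition against [3H]diprenorphine; nonspecific binding defined with DAGO (100 nM). Ki via Cheng-Prusoff; triplicate curves, n = 5.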

[2] = target: Delta-type opioid receptor (Rattus norvegicus) (UniProt P33533); experiment: Binding affinity for rat delta opioid receptor was evaluated by displacing [3H]- diprenorphine
[3] = target: T1, Kappa-type opioid receptor (Cavia porcellus, UniProt P41144); experiment: Binding affinity for kappa opioid receptor was evaluated by displacing [3H]- diprenorphine
[4] = target: T1, Kappa-type opioid receptor
[5] = target: T1, Kappa-type opioid receptor; remark: listed apart in the source
[6] = system: Mus musculus; experiment: Antinociceptive activity determined in mouse tail flick assay 30 min after sc injection (peak effect); type: functional; settings: 0.5 h
Summary of the method: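 Male Swiss mice (20-25 g), tail flick nociceptive threshold, cutoff 8 s. Drug given sc; read 30 min after injection. ED50 with confidence limits by Litchfield and Wilcoxon method.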

Mu-type opioid receptor, sequence (P33535 whole entry): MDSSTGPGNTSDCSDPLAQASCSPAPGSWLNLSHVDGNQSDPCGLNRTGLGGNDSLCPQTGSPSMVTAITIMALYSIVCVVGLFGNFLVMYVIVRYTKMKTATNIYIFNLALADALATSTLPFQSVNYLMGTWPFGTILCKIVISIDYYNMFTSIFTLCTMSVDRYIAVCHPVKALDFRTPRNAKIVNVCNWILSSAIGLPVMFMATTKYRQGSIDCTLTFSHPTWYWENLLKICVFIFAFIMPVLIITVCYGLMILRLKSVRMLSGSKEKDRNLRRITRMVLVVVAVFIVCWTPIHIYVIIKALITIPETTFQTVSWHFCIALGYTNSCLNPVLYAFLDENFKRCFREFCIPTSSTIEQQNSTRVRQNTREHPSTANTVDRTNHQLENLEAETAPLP
Delta-type opioid receptor (Rattus norvegicus), sequence (P33533 whole entry): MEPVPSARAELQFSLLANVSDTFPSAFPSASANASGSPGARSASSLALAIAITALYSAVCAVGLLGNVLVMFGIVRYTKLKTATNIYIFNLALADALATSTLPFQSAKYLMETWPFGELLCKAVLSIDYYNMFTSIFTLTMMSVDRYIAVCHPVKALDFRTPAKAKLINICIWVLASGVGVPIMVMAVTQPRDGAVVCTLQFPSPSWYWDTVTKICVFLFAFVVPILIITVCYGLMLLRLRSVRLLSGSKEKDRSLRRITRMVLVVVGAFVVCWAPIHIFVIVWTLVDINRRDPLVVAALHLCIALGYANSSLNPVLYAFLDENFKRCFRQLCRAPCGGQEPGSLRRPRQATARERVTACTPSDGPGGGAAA
T1 sequence (P41144 whole entry): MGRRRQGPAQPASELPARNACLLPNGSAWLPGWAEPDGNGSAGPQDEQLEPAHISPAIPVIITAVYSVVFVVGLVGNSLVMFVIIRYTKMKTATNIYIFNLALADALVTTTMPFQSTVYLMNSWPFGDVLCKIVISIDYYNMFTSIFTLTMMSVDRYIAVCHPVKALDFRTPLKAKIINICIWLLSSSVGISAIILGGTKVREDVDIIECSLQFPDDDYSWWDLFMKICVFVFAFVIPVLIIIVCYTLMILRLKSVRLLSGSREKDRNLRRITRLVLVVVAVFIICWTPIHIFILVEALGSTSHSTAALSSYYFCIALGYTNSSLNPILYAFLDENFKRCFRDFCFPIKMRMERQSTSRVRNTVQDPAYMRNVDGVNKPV

Structure (SMILES) | Ki [1] [nM] | Binding affinity [2] [µM] | Ki [3] [nM] | Ki [4] [nM] | Ki [5] [nM] | ED50 [6] [mg/kg]
CCC12CCN(CC3CC3)C(C(=O)c3ccc(O)cc31)C2C (stereo not given) | 690 |  |  |  |  | 
CCCOC(=O)[C@]1(c2ccccc2)CC1CN1CC[C@@]2(C)c3cc(O)ccc3C[C@@H]1[C@@H]2C (stereo not given in full) | > 25000 | > 25 | 6430 |  |  | 
COC(=O)[C@]1(c2ccccc2)C[C@H]1CN1CC[C@@]2(C)c3cc(O)ccc3C[C@@H]1[C@@H]2C | > 25000 | > 25 | 240 | 224 | 926 | 
CN1CC[C@]23c4c5ccc(O)c4O[C@H]2[C@@H](O)C=C[C@H]3[C@H]1C5 [MORPHINE] |  | 1.22 |  |  |  | 4.99
C[C@H]1[C@H]2Cc3ccc(O)cc3[C@]1(C)CCN2CC1C[C@]1(C(=O)O)c1ccccc1 (stereo not given in full) | > 25000 |  | > 25000 |  |  | 
COC(=O)[C@@]1(c2ccccc2)C[C@@H]1CN1CC[C@@]2(C)c3cc(O)ccc3C[C@@H]1[C@@H]2C | > 25000 | > 25 | 2640 |  |  | 
CCCCOC(=O)[C@]1(c2ccccc2)CC1CN1CC[C@@]2(C)c3cc(O)ccc3C[C@@H]1[C@@H]2C (stereo not given in full) | > 25000 | > 25 | > 25000 |  |  | 
CCOC(=O)[C@]1(c2ccccc2)CC1CN1CC[C@@]2(C)c3cc(O)ccc3C[C@@H]1[C@@H]2C (stereo not given in full) | > 25000 | > 25 | 4430 |  |  | 
COC(=O)[C@]1(c2ccccc2)C[C@@H]1CN1CC[C@@]2(C)c3cc(O)ccc3C[C@@H]1[C@@H]2C | > 25000 | > 25 | 866 | 833 | 2620 | 4.52
CC1[C@H]2Cc3ccc(O)cc3[C@]1(C)CCN2CCCc1ccccc1 (stereo not given in full) | 825 |  | 1120 |  |  | 
